This is an account of results in ChEMBL document CHEMBL1932985, “Identification of biaryl sulfone derivatives as antagonists of the histamine H₃ receptor: discovery of (R)-1-(2-(4'-(3-methoxypropylsulfonyl)biphenyl-4-yl)ethyl)-2-methylpyrrolidine (APD916)” (Bioorg Med Chem Lett, 2012).

Molecules are shown by their SMILES. Active and inactive are the calls of the source. The rule behind the calls is not given here. Some results are limits rather than exact numbers.

The subject of data set [1] is Rattus norvegicus. The experiment in a line: Inhibition of RAMH-induced dipsogenia in Sprague-Dawley rat at 0.1 mg/kg, po administered 30 mins prior to RAMH challenge measured up to 20 mins. Type of data set: functional, organism-based. Also noted: dose 0.1 mg/kg. The procedure, abridged:
(§1)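 Rats given compound orally 0.5 h (or, for duration of action, at selected times up to 6 h) before RAMH 10 mg/kg SC; water consumed over 20 min measured. Screening doses 1 or 0.3 mg/kg PO, also 0.1 mg/kg; duration study at 0.6 mg/kg PO. MED = minimum dose fully inhibiting drinking; means ± SEM.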

Data set [2] concerns Rattus norvegicus. The experiment in a line: Inhibition of RAMH-induced dipsogenia in Sprague-Dawley rat at 0.6 mg/kg, po administered 30 mins prior to RAMH challenge measured up to 20 mins. Details: dose 0.6 mg/kg. Type of data set: functional, organism-based. The procedure, abridged:
as §1

The test system of data set [3] is Rattus norvegicus. The experiment in a line: Effect on sleep-awake cycle in EEG/EMG Sprague-Dawley rat model assessed as increase in wakefulness at 0.6 mg/kg, po measured for 2 hrs. Type of data set: functional, organism-based. Details: dose 0.6 mg/kg. The procedure, abridged: (§2)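 Rats with chronically implanted cortical electrodes dosed orally (0.6 mg/kg; dose-response also run) during subjective night, about four hours after lights on; wake time recorded over 8 h versus vehicle and assessed over first 1, 2 and 4 h; means ± SEM.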

Data set [4] relates to Rattus norvegicus. The experiment in a line: Effect on sleep-awake cycle in EEG/EMG Sprague-Dawley rat model assessed as increase in wakefulness at 0.6 mg/kg, po measured for 4 hrs. Type of data set: functional, organism-based. Details: dose 0.6 mg/kg. The procedure, abridged:
as §2

Data set [5] concerns Rattus norvegicus. The data set is described as follows: Effect on sleep-awake cycle in EEG/EMG Sprague-Dawley rat model assessed as increase in wakefulness at 0.3 mg/kg, po measured for 1 hr. Type of data set: functional, organism-based. Details: dose 0.3 mg/kg. The procedure, abridged:
as §2

Data set [6] concerns Rattus norvegicus. The data set is described as follows: Effect on sleep-awake cycle in EEG/EMG Sprague-Dawley rat model assessed as increase in wakefulness at 0.3 mg/kg, po measured for 2 hrs. Type of data set: functional, organism-based. Details: dose 0.3 mg/kg. The procedure, abridged: as §2
In data set [7] the target is Histamine H1 receptor (Homo sapiens) (UniProt P35367). The data set is described as follows: Binding affinity to H1 receptor at 10 uM relative to control. The procedure, abridged:
(§3)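 Broad binding panel of 80 receptors, including histamine H1, H2 and H4, with compound tested at 10 µM; binding expressed as percent of control.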

Data set [8] concerns the target Histamine H2 receptor (Homo sapiens) (UniProt P25021). The experiment in a line: Binding affinity to H2 receptor at 10 uM relative to control. The procedure, abridged: as §3
In data set [9] the target is Histamine H4 receptor (Homo sapiens) (UniProt Q9H3N8). The experiment in a line: Binding affinity to H4 receptor at 10 uM relative to control. The procedure, abridged: as §3
Histamine H4 receptor (Homo sapiens), sequence (Q9H3N8 whole entry): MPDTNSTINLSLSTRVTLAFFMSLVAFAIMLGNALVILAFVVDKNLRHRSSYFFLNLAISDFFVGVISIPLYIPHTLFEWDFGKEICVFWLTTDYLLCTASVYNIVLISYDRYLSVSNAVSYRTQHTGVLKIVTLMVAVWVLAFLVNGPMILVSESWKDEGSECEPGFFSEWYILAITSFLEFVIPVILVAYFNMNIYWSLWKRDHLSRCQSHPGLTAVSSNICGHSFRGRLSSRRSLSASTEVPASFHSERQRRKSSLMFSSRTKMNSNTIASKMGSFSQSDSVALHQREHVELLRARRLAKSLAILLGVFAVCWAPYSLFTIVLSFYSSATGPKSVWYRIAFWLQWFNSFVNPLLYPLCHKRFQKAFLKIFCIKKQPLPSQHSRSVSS
Data set [10] concerns Rattus norvegicus. The experiment in a line: Inhibition of RAMH-induced dipsogenia in Sprague-Dawley rat at 0.6 mg/kg, po administered 1 hr prior to RAMH challenge measured up to 20 mins. Details: dose 0.6 mg/kg. Type of data set: functional, organism-based. The procedure, abridged:
as §1

For data set [11], the target named is Histamine H3 receptor (Rattus norvegicus, UniProt Q9QYN8). The experiment in a line: Displacement of N-[3H]-methylhistamine from histamine H3 receptor in rat cortex membranes. The class given is cell membranes, Membrane.
Histamine H3 receptor, sequence (Q9QYN8 whole entry): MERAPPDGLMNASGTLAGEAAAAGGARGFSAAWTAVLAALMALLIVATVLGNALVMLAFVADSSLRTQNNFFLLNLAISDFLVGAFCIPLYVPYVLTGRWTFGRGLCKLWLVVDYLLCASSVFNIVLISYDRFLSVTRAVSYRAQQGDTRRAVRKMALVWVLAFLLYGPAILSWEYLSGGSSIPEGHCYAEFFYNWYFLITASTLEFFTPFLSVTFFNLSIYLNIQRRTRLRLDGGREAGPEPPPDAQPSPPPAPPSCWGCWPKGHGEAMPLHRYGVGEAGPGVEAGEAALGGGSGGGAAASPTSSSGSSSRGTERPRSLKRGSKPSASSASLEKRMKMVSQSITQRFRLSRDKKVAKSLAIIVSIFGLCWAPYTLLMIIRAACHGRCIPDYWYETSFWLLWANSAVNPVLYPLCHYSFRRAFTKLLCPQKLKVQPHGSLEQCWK
Data set [12] relates to Rattus norvegicus. The data set is described as follows: Inhibition of RAMH-induced dipsogenia in po dosed Sprague-Dawley rat administered 30 mins prior to RAMH challenge measured up to 20 mins. Type of data set: functional. Conditions: read-out: MED. The procedure, abridged: as §1
A short description of data set [13]: Tmax in Sprague-Dawley rat at 3 mg/kg, po and iv by LC-MS/MS analysis. Type of data set: ADME, organism-based. Details: dose 3 mg/kg, route oral. Conditions: in vivo. The procedure, abridged: (§4)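 Rats were given the compound both IV and PO in a routine PK study. Tmax came from the PO arm and Vss from the IV arm.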
The subject of data set [14] is Rattus norvegicus. The experiment in a line: Tmax in Sprague-Dawley rat assessed as (R)-3-(4'-(2-(2-methylpyrrolidin-1-yl)ethyl)biphenyl-4-ylsulfonyl)propan-1-ol level at 3 mg/kg, po and iv by LC-MS/MS analysis. Type of data set: ADME, organism-based. Details: dose 3 mg/kg, route oral. Conditions: in vivo. The procedure, abridged: (§5)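 Exposure to the hydroxylated metabolite was measured after the propyl parent was given to rats at 3 mg/kg PO. Brain (µg/mg) and plasma (µg/mL) levels were taken at 3 time points, and the ratio was the mean.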

The nature of data set [15]: Cmax in Sprague-Dawley rat plasma at 3 mg/kg, po and iv by LC-MS/MS analysis. Details: dose 3 mg/kg, route oral. The class given is ADME, organism-based. The procedure, abridged:
(§6)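 Rat PK after IV and PO dosing; plasma Cmax, Tmax, IV half-life and Vss determined; oral bioavailability from AUCpo/AUCiv. Metabolite exposure determined after a 3 mg/kg PO parent dose.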

Data set [16] has as its system Plasma. The data set is described as follows: Cmax in Sprague-Dawley rat plasma assessed as (R)-3-(4'-(2-(2-methylpyrrolidin-1-yl)ethyl)biphenyl-4-ylsulfonyl)propan-1-ol level at 3 mg/kg, po and iv by LC-MS/MS analysis. Type of data set: ADME, organism-based. Details: dose 3 mg/kg, route oral. As to conditions: in vivo. The procedure, abridged:
as §6

A short description of data set [17]: Half life in Sprague-Dawley rat at 3 mg/kg, iv by LC-MS/MS analysis. Type of data set: ADME, organism-based. Also noted: dose 3 mg/kg, route intravenous. Conditions: in vivo. The procedure, abridged:
as §6

Data set [18] has as its system Rattus norvegicus. The data set is described as follows: Volume of distribution at steady state in Sprague-Dawley rat at 3 mg/kg, po and iv by LC-MS/MS analysis. Type of data set: ADME, organism-based. Also noted: dose 3 mg/kg, route oral. As to conditions: in vivo. The procedure, abridged:
as §4

Data set [19] can be described thus: Oral bioavailability in Sprague-Dawley rat at 3 mg/kg by LC-MS/MS analysis. The class given is ADME, organism-based. Conditions: in vivo. The procedure, abridged: as §6
Data set [20] is described as follows: Ratio of (R)-3-(4'-(2-(2-methylpyrrolidin-1-yl)ethyl)biphenyl-4-ylsulfonyl)propan-1-ol level in brain to plasma in Sprague-Dawley rat at 3 mg/kg, po and iv after 0.75 to 3 hrs by LC-MS/MS analysis. The class given is ADME, organism-based. Also noted: dose 3 mg/kg, route oral. The procedure, abridged:
as §5

Data set [21] can be described thus: Tmax in Sprague-Dawley rat at 1 mg/kg, po and iv by LC-MS/MS analysis. As to conditions: in vivo. The class given is ADME, organism-based. Also noted: dose 1 mg/kg, route oral. The procedure, abridged: as §4
Data set [22] can be described thus: Cmax in Sprague-Dawley rat plasma at 1 mg/kg, po and iv by LC-MS/MS analysis. The class given is ADME, organism-based. Also noted: dose 1 mg/kg, route oral. The procedure, abridged:
as §6

Data set [23] is described as follows: Half life in Sprague-Dawley rat at 1 mg/kg, iv by LC-MS/MS analysis. Also noted: dose 1 mg/kg, route intravenous. Conditions: in vivo. Type of data set: ADME, organism-based. The procedure, abridged:
as §6

Data set [24] deals with Rattus norvegicus. The experiment in a line: Volume of distribution at steady state in Sprague-Dawley rat at 1 mg/kg, po and iv by LC-MS/MS analysis. The class given is ADME, organism-based. Also noted: dose 1 mg/kg, route oral. As to conditions: in vivo. The procedure, abridged: as §4
Data set [25] is described as follows: Oral bioavailability in Sprague-Dawley rat at 1 mg/kg by LC-MS/MS analysis. Type of data set: ADME, organism-based. Conditions: in vivo. The procedure, abridged: as §6
Data set [26] in a line: Ratio of drug level in brain to plasma in Sprague-Dawley rat at 1 mg/kg, po and iv after 0.75 to 3 hrs by LC-MS/MS analysis. Type of data set: ADME, organism-based. Details: dose 1 mg/kg, route oral. Conditions: read-out: BPR. The procedure, abridged:
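Brain (µg/mg) and plasma (µg/mL) levels were measured after oral dosing, with three rats per time point. The b/p ratio was the mean of the nine individual ratios.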

Histamine H1 receptor (Homo sapiens), sequence (P35367 whole entry): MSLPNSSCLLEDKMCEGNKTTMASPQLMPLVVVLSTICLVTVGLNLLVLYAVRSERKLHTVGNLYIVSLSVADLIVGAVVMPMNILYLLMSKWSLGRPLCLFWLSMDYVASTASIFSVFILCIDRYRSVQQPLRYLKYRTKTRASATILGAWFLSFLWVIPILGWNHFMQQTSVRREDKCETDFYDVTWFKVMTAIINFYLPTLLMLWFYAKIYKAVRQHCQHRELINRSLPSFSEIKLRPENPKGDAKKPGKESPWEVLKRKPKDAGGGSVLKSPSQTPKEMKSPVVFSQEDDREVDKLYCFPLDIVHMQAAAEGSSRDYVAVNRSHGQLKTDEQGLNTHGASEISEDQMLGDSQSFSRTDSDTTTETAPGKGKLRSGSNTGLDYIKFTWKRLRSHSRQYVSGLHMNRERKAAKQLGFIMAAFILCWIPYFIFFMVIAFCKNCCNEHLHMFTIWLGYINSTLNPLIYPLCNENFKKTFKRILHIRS
Histamine H2 receptor (Homo sapiens), sequence (P25021 whole entry): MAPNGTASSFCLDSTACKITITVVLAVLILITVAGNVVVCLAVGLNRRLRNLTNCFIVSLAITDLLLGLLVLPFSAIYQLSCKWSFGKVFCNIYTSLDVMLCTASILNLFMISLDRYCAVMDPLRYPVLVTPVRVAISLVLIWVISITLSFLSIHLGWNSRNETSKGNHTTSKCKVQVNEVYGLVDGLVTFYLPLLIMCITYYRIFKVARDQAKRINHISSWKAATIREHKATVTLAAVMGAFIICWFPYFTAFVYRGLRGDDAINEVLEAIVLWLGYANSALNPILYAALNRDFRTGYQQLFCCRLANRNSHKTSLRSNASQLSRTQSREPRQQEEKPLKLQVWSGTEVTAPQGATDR

A word on the inhibition: it is how much of the control response was suppressed. Turning to `COCCCS(=O)(=O)c1ccc(-c2ccc(CCN3CCC[C@H]3C)cc2)cc1`, the inhibition entry in data set [1] was “inactive”. In addition, the inhibition result in data set [2] and in data set [10] was “Active” each time. For the same compound, the outcome in data set [3] and in data set [5] was Active. In addition, the outcome in data set [4] and in [6] was inactive. Besides, the inhibition in data set [7], in [8] and in [9] was less than 50% in each case.

What is called Ki is the dissociation constant of the complex between target and ligand, obtained from inhibition or displacement. Read a high Ki as lower affinity. By Tmax is commonly meant the time from dosing to the highest level. Usually Cmax stands for the highest concentration seen after dosing. One may read the half-life as how long it takes for the measured level to halve. The low end stands for fast loss, the high end for slow loss. A word on the bioavailability: it is the share of a dose that reaches the circulation, judged against a reference dose that is usually intravenous. Low readings indicate little systemic uptake, high ones much systemic uptake. In data set [11], `CCCS(=O)(=O)c1ccc(-c2ccc(CCN3CCC[C@H]3C)cc2)cc1` returned a Ki of 0.6 nM. For the same compound, the minimal effective dose in data set [12] stood at 0.3 mg/kg. In addition, the Tmax in data set [13] came out at 6 min; in data set [14], 180 min. Moreover, the peak concentration (Cmax) in data set [15] worked out at 6 ng/mL; in data set [16], 449 ng/mL. This compound also had a half-life in data set [17] of 18 min. Further, the Vdss in [18] was determined as 5.9 L/kg. In data set [19], this compound displayed a bioavailability of less than 0.1%. In addition, the BPR in data set [20] is 0.7.

Consider `C[C@@H]1CCCN1CCc1ccc(-c2ccc(S(=O)(=O)CCO)cc2)cc1`, for which the affinity in [11] corresponds to a Ki of 1.2 nM. In data set [12], the minimal effective dose stood at 1 mg/kg. The Tmax in data set [21] came out at 30 min. Further, the Cmax in data set [22] amounted to 122 ng/mL. This compound also showed a half-life in [23] of 192 min. Further, in data set [24], the Vdss came to 5 L/kg. Also, the bioavailability in data set [25] is 53.6%. The Kp in [26] was 0.72.
